From publication PMC12166256 (Clinical Pharmacology and Therapeutics, 2025)

Test: Food effect study: safety and tolerability
Assay type: in vivo, human
Summary of the method: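 Healthy males aged 18–55 with BMI 18–30 kg/m² were followed through dosing and a 6–8-day follow-up. Checks: physical examination, clinical laboratory tests, vital signs and 12-lead ECG, with adverse events coded in MedDRA. Events of special interest: ALT ≥2×ULN, QTcF ≥500 ms, Grade ≥2 photosensitivity, symptomatic overdose. Treatment-emergent events were summarised descriptively by organ class, preferred term and dose level for all exposed participants.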

CN1C(=O)c2cccc(OC(F)F)c2[C@H]2C[C@@H]1c1nc3ccc(-c4cnc(C5(N)CCC5)nc4)cc3n12 [Balinatunfib]
participants with at least one TEAE (200 mg fasted (five of eight)): 62.5% | Any event TEAE, events (200 mg fasted, N = 8): 7 | Any event TEAE, participants (200 mg fasted, N = 8): 5 (62.5) n (%) | Blood and lymphatic system disorders TEAE, events (200 mg fasted, N = 8): 1 | Blood and lymphatic system disorders TEAE, participants (200 mg fasted, N = 8): 1 (12.5) n (%) | Blood pressure orthostatic decreased TEAE, events (200 mg fasted, N = 8): 1 | Blood pressure orthostatic decreased TEAE, participants (200 mg fasted, N = 8): 1 (12.5) n (%) | Diarrhea TEAE, events (200 mg fasted, N = 8): 1 | Diarrhea TEAE, participants (200 mg fasted, N = 8): 1 (12.5) n (%) | Dry skin TEAE, events (200 mg fasted, N = 8): 1 | Dry skin TEAE, participants (200 mg fasted, N = 8): 1 (12.5) n (%) | Fatigue TEAE, events (200 mg fasted, N = 8): 0 | Fatigue TEAE, participants (200 mg fasted, N = 8): 0 n (%) | Flatulence TEAE, events (200 mg fasted, N = 8): 1 | Flatulence TEAE, participants (200 mg fasted, N = 8): 1 (12.5) n (%) | Gastrointestinal disorders TEAE, events (200 mg fasted, N = 8): 2 | Gastrointestinal disorders TEAE, participants (200 mg fasted, N = 8): 2 (25.0) n (%) | General disorders and administration site conditions TEAE, events (200 mg fasted, N = 8): 0 | General disorders and administration site conditions TEAE, participants (200 mg fasted, N = 8): 0 n (%) | Headache TEAE, events (200 mg fasted, N = 8): 1 | Headache TEAE, participants (200 mg fasted, N = 8): 1 (12.5) n (%) | Investigations TEAE, events (200 mg fasted, N = 8): 1 | Investigations TEAE, participants (200 mg fasted, N = 8): 1 (12.5) n (%) | Loss of consciousness TEAE, events (200 mg fasted, N = 8): 1 | Loss of consciousness TEAE, participants (200 mg fasted, N = 8): 1 (12.5) n (%) | Muscle tightness TEAE, events (200 mg fasted, N = 8): 0 | Muscle tightness TEAE, participants (200 mg fasted, N = 8): 0 n (%) | Musculoskeletal and connective tissue disorders TEAE, events (200 mg fasted, N = 8): 0 | Musculoskeletal and connective tissue disorders TEAE, participants (200 mg fasted, N = 8): 0 n (%) | Nervous system disorders TEAE, events (200 mg fasted, N = 8): 2 | Nervous system disorders TEAE, participants (200 mg fasted, N = 8): 2 (25.0) n (%) | Neutropenia TEAE, events (200 mg fasted, N = 8): 1 | Neutropenia TEAE, participants (200 mg fasted, N = 8): 1 (12.5) n (%) | Skin and subcutaneous tissue disorders TEAE, events (200 mg fasted, N = 8): 1 | Skin and subcutaneous tissue disorders TEAE, participants (200 mg fasted, N = 8): 1 (12.5) n (%) | Tendonitis TEAE, events (200 mg fasted, N = 8): 0 | Tendonitis TEAE, participants (200 mg fasted, N = 8): 0 n (%) | neutrophil count in the participant with Grade 2 neutropenia (200 mg fasted, Period 1, normal range 1.46–5.85): 1.42e+09 L⁻¹ | participants with at least one TEAE (200 mg fed (four of six)): 66.7% | Any event TEAE, events (200 mg fed, N = 6): 6 | Any event TEAE, participants (200 mg fed, N = 6): 4 (66.7) n (%) | Blood and lymphatic system disorders TEAE, events (200 mg fed, N = 6): 0 | Blood and lymphatic system disorders TEAE, participants (200 mg fed, N = 6): 0 n (%) | Blood pressure orthostatic decreased TEAE, events (200 mg fed, N = 6): 1 | Blood pressure orthostatic decreased TEAE, participants (200 mg fed, N = 6): 1 (16.7) n (%) | Diarrhea TEAE, events (200 mg fed, N = 6): 1 | Diarrhea TEAE, participants (200 mg fed, N = 6): 1 (16.7) n (%) | Dry skin TEAE, events (200 mg fed, N = 6): 0 | Dry skin TEAE, participants (200 mg fed, N = 6): 0 n (%) | Fatigue TEAE, events (200 mg fed, N = 6): 1 | Fatigue TEAE, participants (200 mg fed, N = 6): 1 (16.7) n (%) | Flatulence TEAE, events (200 mg fed, N = 6): 0 | Flatulence TEAE, participants (200 mg fed, N = 6): 0 n (%) | Gastrointestinal disorders TEAE, events (200 mg fed, N = 6): 1 | Gastrointestinal disorders TEAE, participants (200 mg fed, N = 6): 1 (16.7) n (%) | General disorders and administration site conditions TEAE, events (200 mg fed, N = 6): 1 | General disorders and administration site conditions TEAE, participants (200 mg fed, N = 6): 1 (16.7) n (%) | Headache TEAE, events (200 mg fed, N = 6): 1 | Headache TEAE, participants (200 mg fed, N = 6): 1 (16.7) n (%) | Investigations TEAE, events (200 mg fed, N = 6): 1 | Investigations TEAE, participants (200 mg fed, N = 6): 1 (16.7) n (%) | Loss of consciousness TEAE, events (200 mg fed, N = 6): 0 | Loss of consciousness TEAE, participants (200 mg fed, N = 6): 0 n (%) | Muscle tightness TEAE, events (200 mg fed, N = 6): 1 | Muscle tightness TEAE, participants (200 mg fed, N = 6): 1 (16.7) n (%) | Musculoskeletal and connective tissue disorders TEAE, events (200 mg fed, N = 6): 2 | Musculoskeletal and connective tissue disorders TEAE, participants (200 mg fed, N = 6): 2 (33.3) n (%) | Nervous system disorders TEAE, events (200 mg fed, N = 6): 1 | Nervous system disorders TEAE, participants (200 mg fed, N = 6): 1 (16.7) n (%) | Neutropenia TEAE, events (200 mg fed, N = 6): 0 | Neutropenia TEAE, participants (200 mg fed, N = 6): 0 n (%) | Skin and subcutaneous tissue disorders TEAE, events (200 mg fed, N = 6): 0 | Skin and subcutaneous tissue disorders TEAE, participants (200 mg fed, N = 6): 0 n (%) | Tendonitis TEAE, events (200 mg fed, N = 6): 1 | Tendonitis TEAE, participants (200 mg fed, N = 6): 1 (16.7) n (%) | Grade ≥ 3 TEAE, treatment-emergent SAEs, AESIs (food effect study): No participants
